# XiGFP reactiv: activators of inactive X chromosome reactivation, primary screen, imaging, XiGFP fibroblasts, GFP high-content imaging, set 2; XiGFP mouse fibroblasts, % GFP-positive cells imaging, 3 d; cells co-treated with 5-aza-dC sensitizer; scaled so ellipticine positive control = 100%; activation, % at 7.58 µM; 0.055% of 360,000 active; AID 743238, 2013;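 active = mean normalized replicate activation at least 10% and every replicate at or above 10%; inconclusive = only one of the two criteria met; inactive = mean below 10% and not all replicates reach 10%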;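 note: 0% = median of on-plate neutral control wells and 100% = ellipticine 6 µM median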
#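 System: XiGFP fibroblasts, SV40-immortalized. Medium: DMEM plus 5-aza-dC sensitizer. Doses: single point. Timing: 3 d treatment, 15 min room-temperature fixation. Control set: ellipticine 6 µM.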
# RAD52 anneal inh: RAD52 DNA annealing inhibitors, primary screen, biochemical, FRET, single point, set 2; inhibition, % at 18.7 µM; recombinant RAD52 DNA annealing, FRET fluorescence; 0.46% of 360,000 active;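 active = every replicate showing at least 50% inhibition; inconclusive = mean inhibition at least 50% but not in every replicate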
# CASP6 VEID inh: human caspase-6 inhibitors, primary screen, biochemical, VEID-R110 fluorescence, single point, set 2. 0.53% of 350,000 active. inhibition, % at 12.5 µM. purified caspase-6, Z-VEID-R110 cleavage fluorescence. AID 686996, 2013. P55212;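 active = mean inhibition across replicates at least about 35%, with every replicate also reaching that limit, limit read from the data; inconclusive = only one of the two criteria met; inactive = neither criterion met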;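 note: 0% = median of neutral control wells and 100% = no fluorescence left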
# S100A4 MyoIIA: inhibitors of S100A4-myosin IIA peptide binding, primary screen, biochemical, fluorescence polarization, TAMRA-MyoIIA peptide | inhibition, % at 10.7 µM | 0.14% of 360,000 active;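 active = mean inhibition of at least 70% across replicates, with every replicate also reaching that level; inconclusive = mean inhibition reaches 70% but some replicates fall short; inactive = mean inhibition below 70%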
#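 incubation = readout 5 min after mixing, signal stable up to 60 min | system = S100A4 monomer protein | buffer or medium = HEPES pH 7.2 with CaCl2, KCl, NaCl, DTT, Triton | benchmarks = neutral control DMSO, positive control TFP | also added = fluorescent myosin IIA peptide, 5 nM | compound dosing = one concentration per compound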
# RAD54 branch: inhibitors of human RAD54 branch migration, primary screen, biochemical, fluorescence, single point | inhibition, % at 10.4 µM | RAD54 Holliday junction branch migration, FAM/BHQ fluorescence | DNA repair and recombination protein RAD54-like (Homo sapiens), Q92698 | 0.14% of 360,000 active;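 active = mean normalized replicate activity at least 40 and at least half of replicates scoring 40 or more; inconclusive = only one of the two criteria met; inactive = mean below 40 and under half of replicates reaching 40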;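 note: 0% = median of neutral control wells and 100% = median of positive control wells; inhibitors cause a drop in the FAM fluorescence signal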
# MLL AF4-AF9 inh: inhibitors of AF4 peptide binding to AF9, primary screen, biochemical, AlphaScreen, biotin-AF4 peptide, FLAG-AF9, single point. Protein AF-9 (Homo sapiens), P42568. inhibition, % at 10 µM. 0.47% of 350,000 active. AID 651704, 2012;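 active = every replicate reaching a set inhibition limit, whatever the replicate mean, cut at about 25% in these data; inconclusive = mean inhibition reaches that limit but some replicates miss it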;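 note: 0% = plate neutral control median and 100% = total signal loss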
# Target sequence (P42568 whole entry, looked up): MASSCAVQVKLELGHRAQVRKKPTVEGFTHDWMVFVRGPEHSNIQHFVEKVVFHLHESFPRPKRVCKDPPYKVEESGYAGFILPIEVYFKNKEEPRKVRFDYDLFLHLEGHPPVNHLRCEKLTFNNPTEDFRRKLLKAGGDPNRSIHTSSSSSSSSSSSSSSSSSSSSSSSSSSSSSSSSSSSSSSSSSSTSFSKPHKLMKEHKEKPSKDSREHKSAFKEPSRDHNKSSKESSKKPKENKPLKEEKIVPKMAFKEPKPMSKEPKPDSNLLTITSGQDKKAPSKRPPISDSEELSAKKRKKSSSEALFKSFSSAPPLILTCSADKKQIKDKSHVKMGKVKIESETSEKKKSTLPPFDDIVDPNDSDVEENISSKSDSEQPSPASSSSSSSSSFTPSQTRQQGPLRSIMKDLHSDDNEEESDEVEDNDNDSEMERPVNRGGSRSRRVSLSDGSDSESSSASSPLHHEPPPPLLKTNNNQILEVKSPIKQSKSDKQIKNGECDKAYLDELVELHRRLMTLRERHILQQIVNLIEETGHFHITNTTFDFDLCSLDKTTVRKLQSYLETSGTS
# RAD52 DNA ctr: DNA-binding compounds via dye displacement, dose response, artefact control for RAD52 inhibitor project, biochemical, fluorescence polarization, cherry-pick; shares compounds with RAD52 anneal inh; Salmon sperm DNA/acridine orange FP displacement; AC50, µM; 8% of 1,000 active; AID 652128, 2013;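 active = fitted half-maximal concentration for signal loss at or below twice the highest dose tested, in every separate run, actives reach about 64 µM in these data; inconclusive = runs disagree, or flat partial signal loss, or poor fit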
# Active calls of the source: *; i = inactive; ? = inconclusive; · = no result shown. An excerpt weighted towards active compounds, which were near 1.3% of everything screened.
SMILES,XiGFP reactiv,RAD52 anneal inh,CASP6 VEID inh,S100A4 MyoIIA,RAD54 branch,MLL AF4-AF9 inh,RAD52 DNA ctr
CCCNC(=O)N1CCC2(CC1)CN(C(C)=O)[C@@H](CO)c1[nH]c3cc(OC)ccc3c12,0,·,·,·,·,·,·
COc1ccccc1CNC(=S)Nc1ccc2nc(N3CCN(C)CC3)cc(C)c2c1,0,77*,-1,-1,19,27*,i
CCC(/C=C1\Sc2ccc(OC)cc2N1CCO)=C\c1sc2ccc(OC)cc2[n+]1CCO,0,83*,-7,-59,11,22,i
C(#Cc1ccccc1)C[N+]1(CC#Cc2cccc3ccccc23)CCCC1,0,66*,-16,0,·,9,i
C[C@@H]1CNCCN1c1ccc(N2CCS(=O)(=O)CC2)c(C#N)c1,0,55*,-2,-3,·,·,i
Cn1c(=O)[nH]c(=O)c2c1nc(CN1CCOCC1)n2CCc1ccccc1,·,·,·,·,3,·,·
CN1CCN(c2nc(-c3ccccc3O)nc3ccccc23)CC1,0,53*,1,7,·,0,i
CC1(C)Cc2c(c(N3CCCC3)nc3sc4c(N5CCN(CCO)CC5)ncnc4c23)CO1,·,58*,5,-5,25,2,i
N#Cc1ccc2[nH]cc(C3c4cc(F)ccc4C=C(c4ccsc4)N3c3ccc(C#CCCO)cc3)c2c1 (stereo not given),0,-2,-2,30,·,-8,·
CN(C)C(=O)C[C@@H]1CC[C@@H]2[C@H](COC[C@H](O)CN2CC2CCCC2)O1,0,3,-2,0,5,-11,·
Oc1c(Br)cc(Br)cc1/C=N/Nc1ccc(Cl)nn1,0,-7,0,-2,-1,-2,·
C(=N\N=C\c1ccccn1)/c1ccccn1,0,-14,-2,-5,-1,-4,·
CN(C)CCNc1nc(Oc2cccc(F)c2)c2sccc2n1,0,58*,-33,-3,-3,6,i
COc1ccccc1S(=O)(=O)N[C@H]1C=C[C@@H](CC(=O)NCc2cccc(F)c2)O[C@H]1CO,0,-9,1,3,-2,-2,·
O=S(=O)(c1ccc(-c2ccccc2)cc1)N1C[C@@H]2N[C@H](C1)C2c1ccc(-c2ccncc2)cc1 (stereo not given in full),0,·,·,·,·,·,·
CCCNC1=CC(=O)CC(C)(C)C1,0,98*,-40,-7,·,4,i
C[C@@H]1CN([C@@H](C)CO)C(=O)c2cc(NS(=O)(=O)c3ccc(Cl)cc3)ccc2O[C@@H](C)CCCCO[C@H]1CN(C)Cc1ccc2c(c1)OCO2,0,46,0,7,-7,6,·
CCn1c(SCC(N)=O)nc2sc3c(c2c1=O)CCN(C)C3,0,56*,-2,1,31,2,i
Cc1ccc(-c2cnc3c(c2)C(=O)N([C@@H](C)CO)C[C@H](C)[C@@H](CN(C)CC2CCCC2)O3)cc1,0,2,6,-11,4,2,·
CN(C)CCCN(C(=O)c1ccco1)c1nc2ccc(Br)cc2s1,0,57*,-8,3,·,19,i

# Bioassay records from PubChem.
